Laboratory results reported in ChEMBL document CHEMBL1821668, “Isolation and characterization of aphidicolin and chlamydosporol derivatives from Tolypocladium inflatum” (J Nat Prod, 2011).

How the values were obtained:
[1] = system: A549; assay: Cytotoxicity against human A549 cells after 72 hrs by MTS assay; assay type: functional, cell-based; settings: A549, 72 h
In short: (§1)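 Triplicate wells seeded at (2–5) × 10^3 cells each, depending on growth rate, and left overnight to attach. Medium was then replaced with medium containing test compound at serial dilutions from 100 mM DMSO stocks, or 0.1% DMSO. Incubation was 72 h at 37 °C in humidified 5% CO2. MTS was added in the dark, with a 90 min read-out incubation at 37 °C.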

[2] = Cytotoxicity against human CNE1-LMP1 cells after 72 hrs by MTS assay; assay type: functional, cell-based; settings: CNE1-LMP1, 72 h; in short: as §1
[3] = system: A-375; assay: Cytotoxicity against human A375 cells after 72 hrs by MTS assay; assay type: functional, cell-based; settings: A-375, 72 h; in short: as §1
[4] = system: MCF7; assay: Cytotoxicity against human MCF7 cells after 72 hrs by MTS assay; assay type: functional, cell-based; settings: MCF7, 72 h; in short: as §1
[5] = Cytotoxicity against human MGC cells after 72 hrs by MTS assay; assay type: functional, cell-based; in short: as §1
[6] = Cytotoxicity against human EC109 cells after 72 hrs by MTS assay; assay type: functional, cell-based; settings: ECa-109, 72 h; in short: as §1
[7] = system: PANC-1; assay: Cytotoxicity against human PANC1 cells after 72 hrs by MTS assay; assay type: functional, cell-based; settings: PANC-1, 72 h; in short: as §1
[8] = Cytotoxicity against human Hep3B2 cells after 72 hrs by MTS assay; assay type: functional, cell-based, Hep 3B2; settings: Hep3B; in short: as §1
[9] = system: HaCaT; assay: Cytotoxicity against human HaCaT cells after 72 hrs by MTS assay; assay type: functional, cell-based; in short: as §1

Row | Compound | IC50 [1] [µM] | IC50 [2] [µM] | IC50 [3] [µM] | IC50 [4] [µM] | IC50 [5] [µM] | IC50 [6] [µM] | IC50 [7] [µM] | IC50 [8] [µM] | IC50 [9] [µM]
1 | C[C@@]12CO[C@H](c3ccc(O)cc3)O[C@@H]1CC[C@@]1(C)[C@H]2CC[C@H]2C[C@@H]3C[C@@]21CC[C@]3(O)CO [INFLATIN A] | 75.3 | 39.1 | 47.3 | 33.5 | 54.5 | 47.1 | 19.9 | 14.8 | 49.1
2 | CC(=O)OC[C@@]1(O)CC[C@]23C[C@H]1C[C@@H]2CC[C@H]1[C@]2(C)CO[C@H](c4ccc(O)cc4)O[C@@H]2CC[C@@]13C [INFLATIN B] | 25 | 15 | 25.5 | 75.2 | > 100 | 70.8 | 53.2 | 7.3 | 55.1
3 | COc1cc(=O)oc2c1[C@H](O)O[C@@H](C)[C@H]2C [INFLATIN C] | > 100 | > 100 | > 100 | > 100 | > 100 | > 100 | > 100 | > 100 | > 100
4 | COc1cc(=O)oc2c1[C@H](O[C@@H]1O[C@@H](C)[C@@H](C)c3oc(=O)cc(OC)c31)O[C@@H](C)[C@H]2C [INFLATIN D] | > 100 | > 100 | > 100 | > 100 | > 100 | > 100 | > 100 | > 100 | > 100
5 | COc1cc(=O)oc2c1[C@H](O[C@@H]1O[C@@H](C)[C@@H](C)c3oc(=O)cc(OC)c31)O[C@@H](C)[C@@H]2C [INFLATIN E] | > 100 | > 100 | > 100 | > 100 | > 100 | > 100 | > 100 | > 100 | > 100
6 | COc1cc(=O)oc2c1[C@H](O[C@@H]1O[C@@H](C)[C@H](C)c3oc(=O)cc(OC)c31)O[C@@H](C)[C@@H]2C [INFLATIN F] | > 100 | > 100 | > 100 | > 100 | > 100 | > 100 | > 100 | 57.5 | > 100
7 | CC(=O)O[C@H]1C(=O)[C@@]2(C)[C@H]([C@H](OC(=O)c3ccccc3)[C@]3(O)C[C@H](OC(=O)[C@H](O)[C@@H](NC(=O)c4ccccc4)c4ccccc4)C(C)=C1C3(C)C)[C@]1(OC(C)=O)CO[C@@H]1C[C@@H]2O [PACLITAXEL] | 0.03 | 0.0042 | 0.0089 | 0.014 | 0.0064 | 0.14 | 0.0011 | 1.6e-05 | 0.024
